Measurements published in ChEMBL document CHEMBL3244396, “Synthesis and antileukemic activity of 5-substituted 2,3-dihydro-6,7-bis(hydroxymethyl)-1H-pyrrolizine diesters” (J Med Chem, 1977).
≈ marks a conversion by molar mass, not a printed value.

Tests used:
[1] = Cytotoxicity against human 9KB cells treated as ethanol solution; type: functional; conditions: read-out: ED50 (the source's name)
Procedure, shortened: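 Compound applied as an ethanol solution; activity read out as ED50 under the general screening protocol.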

L1210 [2] = assay: Antileukemic activity against mouse L1210 cells allografted in female CDF1 mouse assessed as change in body weight at 50 mg/kg, ip administered daily for 9 days as Klucel suspension starting 24 hrs after tumor inoculation; type: functional; conditions: route intraperitoneal
Procedure, shortened: (§1)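 Ascitic fluid carrying L1210 cells was inoculated ip. Compound was given ip as a Klucel (hydroxypropylcellulose) suspension in nine daily doses, starting 24 h after inoculation. Body-weight difference (treated minus control) was recorded on day 5. Survival was scored as %T/C of mean survival time.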

L1210 [3] = assay: Antileukemic activity against mouse L1210 cells allografted in female CDF1 mouse assessed as change in body weight at 100 mg/kg, ip administered daily for 9 days as Klucel suspension starting 24 hrs after tumor inoculation; type: functional; conditions: route intraperitoneal; procedure, shortened: as §1
L1210 [4] = assay: Antileukemic activity against mouse L1210 cells allografted in female CDF1 mouse assessed as change in body weight at 200 mg/kg, ip administered daily for 9 days as Klucel suspension starting 24 hrs after tumor inoculation; type: functional; conditions: route intraperitoneal; procedure, shortened: as §1
L1210 [5] = assay: Antileukemic activity against mouse L1210 cells allografted in female CDF1 mouse assessed as change in body weight at 400 mg/kg, ip administered daily for 9 days as Klucel suspension starting 24 hrs after tumor inoculation; type: functional; conditions: route intraperitoneal; procedure, shortened: as §1
L1210 [6] = assay: Antileukemic activity against mouse L1210 cells allografted in male CDF1 mouse assessed as change in body weight at 50 mg/kg, ip administered daily for 9 days as Klucel suspension starting 24 hrs after tumor inoculation; type: functional; conditions: route intraperitoneal; procedure, shortened: as §1
L1210 [7] = assay: Antileukemic activity against mouse L1210 cells allografted in male CDF1 mouse assessed as change in body weight at 100 mg/kg, ip administered daily for 9 days as Klucel suspension starting 24 hrs after tumor inoculation; type: functional; conditions: route intraperitoneal; procedure, shortened: as §1
L1210 [8] = assay: Antileukemic activity against mouse L1210 cells allografted in male CDF1 mouse assessed as change in body weight at 200 mg/kg, ip administered daily for 9 days as Klucel suspension starting 24 hrs after tumor inoculation; type: functional; conditions: route intraperitoneal; procedure, shortened: as §1
L1210 [9] = assay: Antileukemic activity against mouse L1210 cells allografted in male CDF1 mouse assessed as host mean survival time at 200 mg/kg, ip administered daily for 9 days as Klucel suspension starting 24 hrs after tumor inoculation relative to control; type: functional; conditions: route intraperitoneal
Procedure, shortened: (§2)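 L1210 leukemia given as an ascitic fluid cell inoculum, ip, to mice of the strain and sex in each line. Test material was given ip for nine daily doses starting 24 h after inoculation, in a Klucel (hydroxypropylcellulose) suspension. Read-out is mean survival time as %T/C versus controls, with >125 taken as significant.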

L1210 [10] = assay: Antileukemic activity against mouse L1210 cells allografted in male CDF1 mouse assessed as host mean survival time at 100 mg/kg, ip administered daily for 9 days as Klucel suspension starting 24 hrs after tumor inoculation relative to control; type: functional; conditions: route intraperitoneal; procedure, shortened: as §2
L1210 [11] = assay: Antileukemic activity against mouse L1210 cells allografted in male CDF1 mouse assessed as host mean survival time at 50 mg/kg, ip administered daily for 9 days as Klucel suspension starting 24 hrs after tumor inoculation relative to control; type: functional; conditions: route intraperitoneal; procedure, shortened: as §2
L1210 [12] = assay: Antileukemic activity against mouse L1210 cells allografted in female CDF1 mouse assessed as host mean survival time at 200 mg/kg, ip administered daily for 9 days as Klucel suspension starting 24 hrs after tumor inoculation relative to control; type: functional; conditions: route intraperitoneal; procedure, shortened: as §2
L1210 [13] = assay: Antileukemic activity against mouse L1210 cells allografted in female CDF1 mouse assessed as host mean survival time at 100 mg/kg, ip administered daily for 9 days as Klucel suspension starting 24 hrs after tumor inoculation relative to control; type: functional; conditions: route intraperitoneal; procedure, shortened: as §2
L1210 [14] = assay: Antileukemic activity against mouse L1210 cells allografted in female CDF1 mouse assessed as host mean survival time at 50 mg/kg, ip administered daily for 9 days as Klucel suspension starting 24 hrs after tumor inoculation relative to control; type: functional; conditions: route intraperitoneal; procedure, shortened: as §2
Mus musculus [15] = assay: Toxicity in male CDF1 mouse allografted with mouse L1210 cells assessed as animal survival at 200 mg/kg, ip administered daily for 9 days as Klucel suspension starting 24 hrs after tumor inoculation measured on fifth day; type: organism-based; design: dose 200 mg/kg, route intraperitoneal; conditions: in vivo
Procedure, shortened: (§3)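 L1210 leukemia passaged as ascitic fluid and inoculated ip. Test agent given ip as a Klucel (hydroxypropylcellulose) suspension, nine daily doses starting 24 h after tumor inoculation. Acute toxicity read as toxicity-day survivors per group (out of 6), recorded on day 5. Animal weight difference T − C was also recorded. Follows NCI screening protocols.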

Mus musculus [16] = assay: Toxicity in male CDF1 mouse allografted with mouse L1210 cells assessed as animal survival at 100 mg/kg, ip administered daily for 9 days as Klucel suspension starting 24 hrs after tumor inoculation measured on fifth day; type: organism-based; design: dose 100 mg/kg, route intraperitoneal; conditions: in vivo; procedure, shortened: as §3
Mus musculus [17] = assay: Toxicity in male CDF1 mouse allografted with mouse L1210 cells assessed as animal survival at 50 mg/kg, ip administered daily for 9 days as Klucel suspension starting 24 hrs after tumor inoculation measured on fifth day; type: organism-based; design: dose 50 mg/kg, route intraperitoneal; conditions: in vivo; procedure, shortened: as §3
Mus musculus [18] = assay: Toxicity in female CDF1 mouse allografted with mouse L1210 cells assessed as animal survival at 400 mg/kg, ip administered daily for 9 days as Klucel suspension starting 24 hrs after tumor inoculation measured on fifth day; type: organism-based; design: dose 400 mg/kg, route intraperitoneal; conditions: in vivo; procedure, shortened: as §3
Mus musculus [19] = assay: Toxicity in female CDF1 mouse allografted with mouse L1210 cells assessed as animal survival at 50 mg/kg, ip administered daily for 9 days as Klucel suspension starting 24 hrs after tumor inoculation measured on fifth day; type: organism-based; design: dose 50 mg/kg, route intraperitoneal; conditions: in vivo; procedure, shortened: as §3

COc1ccc(-c2c(COC(C)=O)c(COC(C)=O)c3n2CCC3)cc1
EC50 [1]: 2.5 µg/mL (≈ 6.99 µM) | Activity (L1210 [2]): -1 g | Activity (L1210 [3]): -2.5 g | Activity (L1210 [4]): -2.5 g | Activity (L1210 [5]): -0.1 g | Activity (L1210 [6]): -2.9 g | Activity (L1210 [7]): -7.2 g | Activity (L1210 [8]): -5.2 g | T/C (L1210 [9]): 130% | T/C (L1210 [10]): 78% | T/C (L1210 [11]): 113% | T/C (L1210 [12]): 65% | T/C (L1210 [13]): 65% | T/C (L1210 [14]): 77% | Activity (Mus musculus [15]): Non-toxic | Activity (Mus musculus [16]): Non-toxic | Activity (Mus musculus [17]): Non-toxic | Activity (Mus musculus [18]): Toxic | Activity (Mus musculus [19]): Non-toxic
